ABCG2 inh = inhibitors of human ABCG2 transporter, ABCB1 counter-screen; AID 1325; inhibition, % at 6.6 µM; Q9UNQ0; 190,000 tested, 0.1% active; IgMXP3 cells, JC-1 efflux, flow cytometry;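 active = inhibition above 80%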;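 also: 0% = DMSO and 100% = nicardipine control wells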
Target sequence (Q9UNQ0 whole entry, looked up): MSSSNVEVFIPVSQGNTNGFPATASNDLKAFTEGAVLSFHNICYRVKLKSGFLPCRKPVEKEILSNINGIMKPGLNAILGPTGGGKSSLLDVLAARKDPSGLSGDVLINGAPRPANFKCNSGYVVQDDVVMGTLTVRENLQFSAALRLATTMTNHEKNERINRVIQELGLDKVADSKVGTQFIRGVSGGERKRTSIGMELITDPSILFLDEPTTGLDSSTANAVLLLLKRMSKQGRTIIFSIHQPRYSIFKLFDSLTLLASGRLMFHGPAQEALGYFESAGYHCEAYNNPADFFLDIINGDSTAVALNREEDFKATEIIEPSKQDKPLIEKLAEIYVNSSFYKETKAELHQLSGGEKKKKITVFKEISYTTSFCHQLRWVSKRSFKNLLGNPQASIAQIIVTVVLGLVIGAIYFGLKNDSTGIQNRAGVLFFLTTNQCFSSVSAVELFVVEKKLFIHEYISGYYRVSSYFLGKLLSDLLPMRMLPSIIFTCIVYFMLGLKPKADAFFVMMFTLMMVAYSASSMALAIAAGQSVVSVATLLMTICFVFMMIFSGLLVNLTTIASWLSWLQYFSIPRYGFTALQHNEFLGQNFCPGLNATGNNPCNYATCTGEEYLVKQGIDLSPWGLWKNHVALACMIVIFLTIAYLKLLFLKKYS
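System: two drug-resistant human cell lines, ABCG2 and ABCB1; controls: nicardipine high and DMSO low controls; times: 10 min exposure at 25 °C with rotation, no wash; detection: flow cytometry of retained JC-1 fluorescence; read-out basis: percent efflux inhibition, scaled nicardipine 100% to DMSO 0%; doses: one concentration, 6.6 µM final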
Efflux pump inh = inhibitors of Candida antifungal efflux pumps expressed in yeast. S. cerevisiae Candida pump triplex, Nile Red efflux. AID 485275. 330,000 tested, 0.44% active. inhibition, % at 10 µM;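 active = plate passing quality check with inhibition over a set limit, or well fluorescence over plate mean plus 4 SD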;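 also: Nile Red retained in pooled yeast measured as flow cytometry median fluorescence; 0% = buffer negative control and 100% = Enniatin B positive control; higher means more Nile Red kept so more efflux inhibition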
MEKK3 PB1 HTS = raises or lowers MEK5 binding to the human MEKK3 PB1 domain; Q99759; bead-based flow cytometry, Alexa488-MEK5 binding to MEKK3; actives lie on both sides; 0 = blocked by unlabeled MEK5, 100 = vehicle; binding response (% of control), % at 10 µM; 290,000 tested, 1.4% active; AID 1529;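 active = binding response more than 3 SD above or below the average of its plate-row segment, actives on both sides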;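 also: Alexa488 bead fluorescence after subtracting the streptavidin-only scavenger bead signal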
MEKK2 WT-MEK5 = raises or lowers MEK5 binding to wildtype human MEKK2 PB1 domain | Q9Y2U5 | bead flow cytometry, Alexa488-MEK5 binding to MEKK2 WT; actives lie on both sides | binding response (% of control), % at 10 µM | 290,000 tested, 1.1% active | AID 1531; in the data active = binding response below about 67% or above about 130%
MEKK2 mut-MEK5 = signal of MEK5 binding to mutant human MEKK2 PB1 domain; bead flow cytometry, Alexa488-MEK5 binding to MEKK2 mutant; percent response, % at 10 µM; 290,000 tested, 0.35% active; in the data active = percent response above about 24%, passing the limit was not always enough
ABCB1 inh = blocks JC-1 efflux by human ABCB1 transporter; P08183; CCRF-Adr cells, flow cytometry; inhibition, % at 6.6 µM; 190,000 tested, 0.067% active; in the data active = inhibition above about 40%;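 also: 0% = vehicle and 100% = reference inhibitor; higher value means more JC-1 retained so stronger ABCB1 efflux block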
MEKK2wt confirm = raises or lowers MEK5 binding to wildtype human MEKK2, retest | shares compounds with MEKK3 PB1 HTS | bead flow cytometry, Alexa488-MEK5 binding to MEKK2 WT; actives lie on both sides | binding response (% of control), % at 10 µM | 5,900 tested, 2.4% active | AID 1892; in the data active = binding response below about 16% or above about 210%; inactive = in between
MEKK2mut confirm = signal of MEK5 binding to mutant human MEKK2, retest; shares compounds with MEKK3 PB1 HTS; bead flow cytometry, Alexa488-MEK5 binding to MEKK2 mutant; percent response, % at 10 µM; 5,900 tested, 2% active; AID 1893; in the data active = percent response mostly above about 71%, no sharp cut-off; inactive = mostly below about 38%;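 also: higher means compound restores mutant binding toward wildtype level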
MEKK3 confirm = confirmation of inhibitors of MEK5 binding to human MEKK3. shares compounds with MEKK3 PB1 HTS. bead flow cytometry, Alexa488-MEK5 binding to MEKK3; active compounds read low. binding response (% of control), % at 10 µM. 5,900 tested, 1.8% active. AID 1894;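 active = binding response below 72% of control, or above a set upper limit, though filed actives all read lower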;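 also: 100% = DMSO only wells and 0% = binding blocked by excess unlabeled MEK5; lower values mean stronger disruption of MEK5 binding to MEKK3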
* marks the source's active call; other numbers are inactive results; [ ] = another dose, or the depositor's remark. A selection: hits, their analogues and other compounds. The true share with any hit is near 2.5%.

`CN1CCN(S(=O)(=O)c2ccc(NC(=O)c3ccc(Br)s3)cc2)CC1` gave ABCG2 inh 7, Efflux pump inh 0, MEKK3 PB1 HTS 114, MEKK2 WT-MEK5 138*, MEKK2 mut-MEK5 13, ABCB1 inh 1, MEKK2wt confirm 118, MEKK2mut confirm 15 and MEKK3 confirm 109.
Screening CC(C)OCCCNC(=O)C1CCN(S(=O)(=O)c2ccc3nc4c(c(C(=O)O)c3c2)CCCCC4)CC1 returned Efflux pump inh 0, MEKK3 PB1 HTS 101, MEKK2 WT-MEK5 102 and MEKK2 mut-MEK5 1.
CC(C)[C@H](NS(=O)(=O)c1cccc(C(F)(F)F)c1)C(=O)OCC(=O)NC(=O)NCc1ccco1 was read as Efflux pump inh 0.
Screening Cc1c(OC(C)C(=O)NCc2ccncc2)ccc2c3c(c(=O)oc12)CCCC3 (centres undefined) returned Efflux pump inh 0, MEKK3 PB1 HTS 102, MEKK2 WT-MEK5 105 and MEKK2 mut-MEK5 10.
Cc1ccc(-n2nc3c(=O)n(CCCC(=O)NCc4ccccc4C)nc(C)c3c2C)cc1 was read as Efflux pump inh 0, MEKK3 PB1 HTS 102, MEKK2 WT-MEK5 101 and MEKK2 mut-MEK5 2.
COc1cccc(CC2(CO)CCCN(C/C=C/c3ccccc3OC)C2)c1 (centres undefined) was read as ABCG2 inh 11, Efflux pump inh 0, MEKK3 PB1 HTS 103, MEKK2 WT-MEK5 115, MEKK2 mut-MEK5 3 and ABCB1 inh 4.
`CC(=O)c1c(C)n([O-])c2cc(F)c(F)cc2[n+]1=O` gave ABCG2 inh -1, Efflux pump inh 0, MEKK3 PB1 HTS 71*[inhibitor], MEKK2 WT-MEK5 -12*, MEKK2 mut-MEK5 -28, ABCB1 inh 0, MEKK2wt confirm 100, MEKK2mut confirm 2 and MEKK3 confirm 100.
CC1CCCN(CC(=O)Nc2ccc(S(=O)(=O)N3CCCC3)cc2)C1 (centres undefined) was read as Efflux pump inh 0, MEKK3 PB1 HTS 102, MEKK2 WT-MEK5 103 and MEKK2 mut-MEK5 -1.
O=C(Cn1nc(CNc2ccc(Cl)cc2)[n+]2c1CCCCC2)c1ccc(Br)cc1 was read as ABCG2 inh 0, Efflux pump inh 1, MEKK3 PB1 HTS 99, MEKK2 WT-MEK5 120, MEKK2 mut-MEK5 0 and ABCB1 inh 1.
`COc1cc(CNCCc2ccccc2)cc(Cl)c1OCc1ccccc1` gave ABCG2 inh 36, Efflux pump inh 0, MEKK3 PB1 HTS 101, MEKK2 WT-MEK5 192*, MEKK2 mut-MEK5 37, ABCB1 inh 7, MEKK2wt confirm 202, MEKK2mut confirm 73* and MEKK3 confirm 112.
For CCn1c(COc2ccc(=O)n(-c3ccccc3)n2)n[nH]c1=S the results were ABCG2 inh 5, Efflux pump inh 0, MEKK3 PB1 HTS 129*, MEKK2 WT-MEK5 117, MEKK2 mut-MEK5 4, ABCB1 inh 0, MEKK2wt confirm 89, MEKK2mut confirm -8 and MEKK3 confirm 94.
`COc1cc(/C=C2\SC(=O)N(CCN)C2=O)ccc1OS(=O)(=O)c1cc(C)ccc1C` gave ABCG2 inh -1, MEKK3 PB1 HTS 97, MEKK2 WT-MEK5 178*, MEKK2 mut-MEK5 14, ABCB1 inh 0, MEKK2wt confirm 191, MEKK2mut confirm 54 and MEKK3 confirm 110.
`Cc1ccc(C2=NN(C(=O)CSc3nccn3C)C(c3ccco3)C2)cc1` (centres undefined) gave Efflux pump inh 0, MEKK3 PB1 HTS 100, MEKK2 WT-MEK5 106 and MEKK2 mut-MEK5 4.
CCc1ccc(OCC(=O)Oc2ccc([N+](=O)[O-])cc2)cc1 was read as Efflux pump inh 0, MEKK3 PB1 HTS 39*[inhibitor], MEKK2 WT-MEK5 50*[inhibitor], MEKK2 mut-MEK5 -15, MEKK2wt confirm 110, MEKK2mut confirm 12 and MEKK3 confirm 105.
`O=C(NN1C(=O)c2ccccc2C1=O)c1ccncc1` gave ABCG2 inh 11, Efflux pump inh 0, MEKK3 PB1 HTS 104, MEKK2 WT-MEK5 102, MEKK2 mut-MEK5 2 and ABCB1 inh 1.
CCOc1ccccc1NC(=O)C(CC)Sc1nc2ccsc2c(=O)n1CCC(=O)O (centres undefined) was read as Efflux pump inh 0, MEKK3 PB1 HTS 100, MEKK2 WT-MEK5 99 and MEKK2 mut-MEK5 0.
Screening CCC(C)NC(=O)CSc1nnc(-c2cc(-c3cccs3)nc3ccccc23)o1 (centres undefined) returned ABCG2 inh 1, Efflux pump inh 0, MEKK3 PB1 HTS 98, MEKK2 WT-MEK5 97, MEKK2 mut-MEK5 1 and ABCB1 inh 0.
Screening COc1ccc(C(C(=O)NC2CCCCC2)N(CC2CCCO2)C(=O)C2COc3ccccc3O2)cc1OC (centres undefined) returned ABCG2 inh 1, Efflux pump inh 0, MEKK3 PB1 HTS 129*, MEKK2 WT-MEK5 104, MEKK2 mut-MEK5 7, ABCB1 inh 1, MEKK2wt confirm 100, MEKK2mut confirm 8 and MEKK3 confirm 102.
`Cc1cc2cc(CNC(=O)NC3CCCCC3)ccc2[nH]1` gave ABCG2 inh 1, Efflux pump inh 0, MEKK3 PB1 HTS 62*[inhibitor], MEKK2 mut-MEK5 51*, ABCB1 inh 0, MEKK2wt confirm 70, MEKK2mut confirm 3 and MEKK3 confirm 65*.
C[C@@H](CSc1ccccc1)CN1CC[C@H](O)CCC1=O was read as Efflux pump inh 0, MEKK3 PB1 HTS 101, MEKK2 WT-MEK5 103 and MEKK2 mut-MEK5 0.
Cc1ccc(CNC(=O)COC(=O)CSc2ccc(Br)cc2C)cc1 was read as ABCG2 inh -4, Efflux pump inh 0, MEKK3 PB1 HTS 130*, MEKK2 WT-MEK5 107, MEKK2 mut-MEK5 0, ABCB1 inh 0, MEKK2wt confirm 103, MEKK2mut confirm -1 and MEKK3 confirm 105.

Screens deposited in PubChem BioAssay by NMMLSC.
